Assay results as given in ChEMBL document CHEMBL4152354, “A reusable magnetic nickel nanoparticle based catalyst for the aqueous synthesis of diverse heterocycles and their evaluation as potential anti-bacterial agent” (2018).
In brackets after ≈: the same amount, converted by molar mass.

Legend:
Format in all cases: functional
Salmonella enterica = assay: Antibacterial activity against Salmonella enterica MTCC 735 assessed as zone of inhibition at 100 uL after 24 hrs by agar well-diffusion method
Escherichia coli = assay: Antibacterial activity against Escherichia coli MTCC 730 assessed as zone of inhibition at 100 uL after 24 hrs by agar well-diffusion method
Summary of the method: (§1)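 Mueller-Hinton agar plates swabbed with a bacterial suspension adjusted to 1.5×10^8 CFU/ml. Each 5 mm well received 100 µl of compound, and plates were incubated at 37°C for 24 h. Chloramphenicol (30 mcg) was the positive control and DMSO the negative control. Inhibition zones around wells were measured manually, in triplicate.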

Bacillus cereus [1] = assay: Antibacterial activity against Bacillus cereus MTCC 430 after 18 hrs by TTC staining based broth microdilution method; conditions: MTCC 430, 18 h
Summary of the method: (§2)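 Broth microdilution in Mueller-Hinton broth. 50 µl of inoculum from a 0.5 McFarland suspension was added to 50 µl of compound, giving final concentrations of 0.024–400 mg/ml in DMSO. Sealed plates were incubated at 37°C for 18 h, then 50 µl of 0.5% TTC was added for 1 h in the dark. MIC was the lowest concentration with no visible growth (well stays clear). Triplicate; mean ± SD.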

Klebsiella pneumoniae [2] = assay: Antibacterial activity against Klebsiella pneumoniae MTCC 109 after 18 hrs by TTC staining based broth microdilution method; conditions: MTCC 109, 18 h; summary of the method: as §2
Bacillus cereus [3] = assay: Antibacterial activity against Bacillus cereus MTCC 430 assessed as zone of inhibition at 100 uL after 24 hrs by agar well-diffusion method; summary of the method: as §1
Klebsiella pneumoniae [4] = assay: Antibacterial activity against Klebsiella pneumoniae MTCC 109 assessed as zone of inhibition at 100 uL after 24 hrs by agar well-diffusion method; summary of the method: as §1
Streptococcus pyogenes = assay: Antibacterial activity against Streptococcus pyogenes MTCC 1925 assessed as zone of inhibition at 100 uL after 24 hrs by agar well-diffusion method; summary of the method: as §1

Structure (SMILES)	inhibition zone (IZ) (Salmonella enterica) [mm]	inhibition zone (IZ) (Escherichia coli) [mm]	MIC (Bacillus cereus [1]) [µg/mL]	MIC (Klebsiella pneumoniae [2]) [µg/mL]	inhibition zone (IZ) (Bacillus cereus [3]) [mm]	inhibition zone (IZ) (Klebsiella pneumoniae [4]) [mm]	inhibition zone (IZ) (Streptococcus pyogenes) [mm]
CCOc1ccc(C(c2c(O)c3ccccc3oc2=O)c2c(O)c3ccccc3oc2=O)cc1	11	13	3120 (≈ 6840 µM)	780 (≈ 1710 µM)	12	19	20
O=c1oc2ccccc2c(O)c1C(c1ccc(Cl)cc1)c1c(O)c2ccccc2oc1=O	10	23	390 (≈ 873 µM)	190 (≈ 425 µM)	19	25	24
O=c1oc2ccccc2c(O)c1C(c1ccccc1)c1c(O)c2ccccc2oc1=O	10	17	190 (≈ 461 µM)	190 (≈ 461 µM)	20	21	23
O=c1oc2ccccc2c(O)c1C(c1ccco1)c1c(O)c2ccccc2oc1=O	11	15	3120 (≈ 7750 µM)	780 (≈ 1940 µM)	14	17	18
CC1(C)CC(=O)C(C(C2=C(O)CC(C)(C)CC2=O)c2ccccc2)=C(O)C1	0	0			0	0	0
O=c1oc2ccccc2c(O)c1C(c1ccccc1Cl)c1c(O)c2ccccc2oc1=O	10	18	3120 (≈ 6980 µM)	190 (≈ 425 µM)	11	24	22
CC1(C)CC(=O)C(C(C2=C(O)CC(C)(C)CC2=O)c2ccc([N+](=O)[O-])cc2)=C(O)C1	0	0			15	14	0
O=c1oc2ccccc2c(O)c1C(c1ccc(O)cc1)c1c(O)c2ccccc2oc1=O	10	10	6250 (≈ 14600 µM)	3120 (≈ 7280 µM)	10	10	10
O=c1oc2ccccc2c(O)c1C(c1ccc([N+](=O)[O-])cc1)c1c(O)c2ccccc2oc1=O	11	13	780 (≈ 1710 µM)	390 (≈ 853 µM)	16	19	15
COc1ccc(C(c2c(O)c3ccccc3oc2=O)c2c(O)c3ccccc3oc2=O)cc1OC	10	15	780 (≈ 1650 µM)	780 (≈ 1650 µM)	16	18	13
COc1ccc(C(c2c(C)[nH][nH]c2=O)C2C(=O)NC(=O)NC2=O)cc1OC (configuration not stated)	10	16	780 (≈ 2080 µM)	390 (≈ 1040 µM)	15	21	17
COc1cc(C(C2=C(O)CC(C)(C)CC2=O)C2=C(O)CC(C)(C)CC2=O)cc(OC)c1OC	0	0			0	0	0
Cc1ccc(C(C2=C(O)CC(C)(C)CC2=O)C2=C(O)CC(C)(C)CC2=O)cc1	0	0			0	0	0
CCC(C1=C(O)CC(C)(C)CC1=O)C1=C(O)CC(C)(C)CC1=O	0	0			0	0	0
Cc1[nH][nH]c(=O)c1C(c1cccc(F)c1)C1C(=O)NC(=O)NC1=O (configuration not stated)	11	15	780 (≈ 2350 µM)	390 (≈ 1170 µM)	15	20	15
COc1ccc(C(c2c(C)[nH][nH]c2=O)C2C(=O)NC(=O)NC2=O)cc1 (configuration not stated)	11	14	6250 (≈ 18200 µM)	3120 (≈ 9060 µM)	14	11	13
